For series [1], the target named is Hepatocyte growth factor receptor (Homo sapiens, UniProt P08581). The series is described as follows: Inhibition of recombinant c-met by HTRF assay.
The test system of series [2] is NCI-N87. Kind of series: Growth inhibition of c-met-independent human NCI-N87 cells after 72 hrs by MTS assay. The class given is functional. As to conditions: NCI-N87, 72 h.
Series [3] relates to MKN-45. The series is described as follows: Growth inhibition of c-met-amplified human MKN45 cells after 72 hrs by MTS assay. The settings on record: MKN-45, 72 h. In kind it is functional. In general terms: Tetrazolium assays rely on reduction of a dye to a coloured formazan, in cell work by metabolically active cells.
Series [4] has as its system SNU-5. The series is described as follows: Growth inhibition of c-met-amplified human SNU5 cells after 72 hrs by MTS assay. In kind it is functional. As to conditions: SNU-5, 72 h.
A short description of series [5]: Growth inhibition of c-met-amplified human Hs 746T cells after 72 hrs by MTS assay. In kind it is functional. As to conditions: Hs746T.
In series [6] the target is High affinity nerve growth factor receptor (Homo sapiens, UniProt P04629). Kind of series: Inhibition of TRKA.
Series [7] has as its target Macrophage-stimulating protein receptor (Homo sapiens, UniProt Q04912). Kind of series: Inhibition of RON.
In series [8] the target is T1, Receptor-type tyrosine-protein kinase FLT3 (Homo sapiens, UniProt P36888).
T1 sequence (P36888 whole entry): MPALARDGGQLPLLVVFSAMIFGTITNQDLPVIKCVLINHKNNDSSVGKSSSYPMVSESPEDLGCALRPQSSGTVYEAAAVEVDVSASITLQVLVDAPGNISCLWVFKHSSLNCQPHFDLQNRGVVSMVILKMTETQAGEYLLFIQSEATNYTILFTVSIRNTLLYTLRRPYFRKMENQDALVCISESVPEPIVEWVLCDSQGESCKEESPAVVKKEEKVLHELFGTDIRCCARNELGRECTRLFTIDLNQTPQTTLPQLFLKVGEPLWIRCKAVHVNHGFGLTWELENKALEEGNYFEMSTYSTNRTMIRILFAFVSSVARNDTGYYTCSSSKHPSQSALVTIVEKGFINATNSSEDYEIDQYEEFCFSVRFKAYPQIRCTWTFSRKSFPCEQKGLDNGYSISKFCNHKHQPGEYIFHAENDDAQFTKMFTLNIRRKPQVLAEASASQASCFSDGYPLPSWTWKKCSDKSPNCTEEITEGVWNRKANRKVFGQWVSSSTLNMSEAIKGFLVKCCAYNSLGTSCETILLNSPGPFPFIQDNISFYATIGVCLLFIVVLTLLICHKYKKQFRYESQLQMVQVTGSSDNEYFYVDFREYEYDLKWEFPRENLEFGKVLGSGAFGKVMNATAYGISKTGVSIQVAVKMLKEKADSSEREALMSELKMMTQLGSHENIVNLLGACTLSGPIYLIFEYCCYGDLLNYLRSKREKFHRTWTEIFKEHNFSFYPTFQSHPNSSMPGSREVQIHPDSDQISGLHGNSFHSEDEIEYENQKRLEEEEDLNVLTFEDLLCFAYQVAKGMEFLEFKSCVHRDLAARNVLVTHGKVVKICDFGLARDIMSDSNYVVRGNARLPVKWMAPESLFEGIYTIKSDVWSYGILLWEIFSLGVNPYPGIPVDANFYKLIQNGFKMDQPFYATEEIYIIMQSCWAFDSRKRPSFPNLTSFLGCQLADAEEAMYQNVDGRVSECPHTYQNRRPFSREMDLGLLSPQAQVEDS
The series is described as follows: Inhibition of FLT3.

In series [9] the target is T2, Aurora kinase A (Homo sapiens, UniProt O14965).
T2 sequence (O14965 whole entry): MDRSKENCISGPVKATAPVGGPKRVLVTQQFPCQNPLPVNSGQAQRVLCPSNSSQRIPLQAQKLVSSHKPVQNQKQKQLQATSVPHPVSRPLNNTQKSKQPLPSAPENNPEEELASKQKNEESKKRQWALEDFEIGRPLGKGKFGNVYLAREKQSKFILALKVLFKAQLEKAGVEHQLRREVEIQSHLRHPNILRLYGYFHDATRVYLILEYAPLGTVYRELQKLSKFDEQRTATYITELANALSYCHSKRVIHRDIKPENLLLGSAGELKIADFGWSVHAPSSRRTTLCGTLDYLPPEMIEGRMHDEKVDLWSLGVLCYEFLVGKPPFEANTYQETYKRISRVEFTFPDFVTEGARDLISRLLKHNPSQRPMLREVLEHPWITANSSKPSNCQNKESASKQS
The series is described as follows: Inhibition of AurA.

Series [10] is described as follows: Oral bioavailability in rat at 10 mg/kg. In kind it is ADME, organism-based. The settings on record: in vivo. The gist of the method: (§1)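 Rat pharmacokinetics: 10 mg/kg dose given, three rats per group.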
A short description of series [11]: Cmax in rat at 10 mg/kg, po. The class given is ADME, organism-based. Also on record: dose 10 mg/kg, route oral. As to conditions: in vivo. The gist of the method: as §1
Series [12] is described as follows: Volume of distribution at steady state in rat at 10 mg/kg, iv. Also on record: dose 10 mg/kg, route intravenous. The class given is ADME, organism-based. As to conditions: in vivo, read-out: Vdss. Summed up:
as §1

The nature of series [13]: AUC in rat at 10 mg/kg, po. The class given is ADME, organism-based. More on the design: dose 10 mg/kg, route oral. As to conditions: plasma. The gist of the method:
as §1

Series [14] in a line: Clearance in rat at 10 mg/kg, iv. The class given is ADME, organism-based. Also on record: dose 10 mg/kg, route intravenous. As to conditions: in vivo. Summed up:
as §1

A short description of series [15]: AUC in rat at 10 mg/kg, iv. In kind it is ADME, organism-based. More on the design: dose 10 mg/kg, route intravenous. As to conditions: plasma. The gist of the method: as §1

Chain of Hepatocyte growth factor receptor (P08581 whole entry): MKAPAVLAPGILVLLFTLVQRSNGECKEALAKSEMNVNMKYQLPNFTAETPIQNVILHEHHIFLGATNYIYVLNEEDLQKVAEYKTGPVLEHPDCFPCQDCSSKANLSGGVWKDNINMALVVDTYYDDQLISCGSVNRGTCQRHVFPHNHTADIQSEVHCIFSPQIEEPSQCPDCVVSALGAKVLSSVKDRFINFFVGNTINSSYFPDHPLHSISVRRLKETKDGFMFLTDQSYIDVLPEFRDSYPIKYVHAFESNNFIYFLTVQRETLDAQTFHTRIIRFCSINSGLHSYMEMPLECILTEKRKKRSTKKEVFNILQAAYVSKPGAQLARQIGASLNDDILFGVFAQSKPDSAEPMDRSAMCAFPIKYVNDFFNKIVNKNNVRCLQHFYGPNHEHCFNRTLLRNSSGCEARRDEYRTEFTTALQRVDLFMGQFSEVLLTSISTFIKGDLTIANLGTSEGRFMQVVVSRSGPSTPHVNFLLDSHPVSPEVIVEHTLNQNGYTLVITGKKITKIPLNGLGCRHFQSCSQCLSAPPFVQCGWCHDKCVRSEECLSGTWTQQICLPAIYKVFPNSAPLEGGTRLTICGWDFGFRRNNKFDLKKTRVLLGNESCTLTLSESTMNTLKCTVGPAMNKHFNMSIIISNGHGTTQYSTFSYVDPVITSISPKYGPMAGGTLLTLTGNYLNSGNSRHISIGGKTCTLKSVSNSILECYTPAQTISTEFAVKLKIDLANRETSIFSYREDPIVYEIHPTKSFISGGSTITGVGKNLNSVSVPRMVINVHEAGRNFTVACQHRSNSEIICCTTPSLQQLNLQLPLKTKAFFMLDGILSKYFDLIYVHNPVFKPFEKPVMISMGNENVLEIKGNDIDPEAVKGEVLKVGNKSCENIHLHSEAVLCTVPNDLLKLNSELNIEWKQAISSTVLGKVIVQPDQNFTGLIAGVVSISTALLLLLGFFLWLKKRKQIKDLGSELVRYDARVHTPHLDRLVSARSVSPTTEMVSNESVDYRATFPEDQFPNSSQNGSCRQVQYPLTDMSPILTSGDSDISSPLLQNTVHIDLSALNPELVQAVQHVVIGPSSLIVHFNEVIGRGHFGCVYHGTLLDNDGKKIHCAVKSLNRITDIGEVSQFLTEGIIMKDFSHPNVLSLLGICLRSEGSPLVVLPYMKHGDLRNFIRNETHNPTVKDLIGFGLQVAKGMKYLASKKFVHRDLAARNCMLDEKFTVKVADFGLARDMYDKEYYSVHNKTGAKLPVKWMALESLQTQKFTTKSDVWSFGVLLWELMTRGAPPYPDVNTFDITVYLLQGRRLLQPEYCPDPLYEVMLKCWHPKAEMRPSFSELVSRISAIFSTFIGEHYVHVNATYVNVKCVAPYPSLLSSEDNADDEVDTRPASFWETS
Chain of High affinity nerve growth factor receptor (P04629 whole entry): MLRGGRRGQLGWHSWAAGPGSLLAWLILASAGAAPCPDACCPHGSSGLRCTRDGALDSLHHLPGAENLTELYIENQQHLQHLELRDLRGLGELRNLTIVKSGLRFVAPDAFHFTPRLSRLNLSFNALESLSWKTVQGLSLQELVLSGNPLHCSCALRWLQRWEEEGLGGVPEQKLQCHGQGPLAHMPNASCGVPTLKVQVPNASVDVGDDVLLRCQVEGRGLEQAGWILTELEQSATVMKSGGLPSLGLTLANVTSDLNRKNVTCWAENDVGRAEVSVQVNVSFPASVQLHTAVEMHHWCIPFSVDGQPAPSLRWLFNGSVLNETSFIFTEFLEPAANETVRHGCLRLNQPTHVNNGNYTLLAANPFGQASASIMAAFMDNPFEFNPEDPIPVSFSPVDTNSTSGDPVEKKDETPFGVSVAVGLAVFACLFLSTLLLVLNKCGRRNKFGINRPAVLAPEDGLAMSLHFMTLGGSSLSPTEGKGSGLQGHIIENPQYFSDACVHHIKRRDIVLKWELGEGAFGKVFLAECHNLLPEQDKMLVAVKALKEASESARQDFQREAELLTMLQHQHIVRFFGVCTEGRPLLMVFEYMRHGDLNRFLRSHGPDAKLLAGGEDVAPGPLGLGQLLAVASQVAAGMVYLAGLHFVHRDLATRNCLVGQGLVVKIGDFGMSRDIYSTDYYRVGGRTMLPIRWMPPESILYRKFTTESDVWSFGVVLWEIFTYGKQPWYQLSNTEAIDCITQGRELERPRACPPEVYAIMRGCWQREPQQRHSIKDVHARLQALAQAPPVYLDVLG
Chain of Macrophage-stimulating protein receptor (Q04912 25-304 limits assumed): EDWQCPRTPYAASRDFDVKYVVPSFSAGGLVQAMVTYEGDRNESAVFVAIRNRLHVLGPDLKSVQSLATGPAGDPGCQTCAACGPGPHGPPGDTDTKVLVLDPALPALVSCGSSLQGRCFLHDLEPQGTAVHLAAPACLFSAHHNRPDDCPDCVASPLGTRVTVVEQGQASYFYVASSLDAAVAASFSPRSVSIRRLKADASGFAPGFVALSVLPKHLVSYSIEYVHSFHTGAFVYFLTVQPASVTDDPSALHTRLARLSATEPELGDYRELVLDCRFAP
Chain of Macrophage-stimulating protein receptor (Q04912 310-1400 limits assumed): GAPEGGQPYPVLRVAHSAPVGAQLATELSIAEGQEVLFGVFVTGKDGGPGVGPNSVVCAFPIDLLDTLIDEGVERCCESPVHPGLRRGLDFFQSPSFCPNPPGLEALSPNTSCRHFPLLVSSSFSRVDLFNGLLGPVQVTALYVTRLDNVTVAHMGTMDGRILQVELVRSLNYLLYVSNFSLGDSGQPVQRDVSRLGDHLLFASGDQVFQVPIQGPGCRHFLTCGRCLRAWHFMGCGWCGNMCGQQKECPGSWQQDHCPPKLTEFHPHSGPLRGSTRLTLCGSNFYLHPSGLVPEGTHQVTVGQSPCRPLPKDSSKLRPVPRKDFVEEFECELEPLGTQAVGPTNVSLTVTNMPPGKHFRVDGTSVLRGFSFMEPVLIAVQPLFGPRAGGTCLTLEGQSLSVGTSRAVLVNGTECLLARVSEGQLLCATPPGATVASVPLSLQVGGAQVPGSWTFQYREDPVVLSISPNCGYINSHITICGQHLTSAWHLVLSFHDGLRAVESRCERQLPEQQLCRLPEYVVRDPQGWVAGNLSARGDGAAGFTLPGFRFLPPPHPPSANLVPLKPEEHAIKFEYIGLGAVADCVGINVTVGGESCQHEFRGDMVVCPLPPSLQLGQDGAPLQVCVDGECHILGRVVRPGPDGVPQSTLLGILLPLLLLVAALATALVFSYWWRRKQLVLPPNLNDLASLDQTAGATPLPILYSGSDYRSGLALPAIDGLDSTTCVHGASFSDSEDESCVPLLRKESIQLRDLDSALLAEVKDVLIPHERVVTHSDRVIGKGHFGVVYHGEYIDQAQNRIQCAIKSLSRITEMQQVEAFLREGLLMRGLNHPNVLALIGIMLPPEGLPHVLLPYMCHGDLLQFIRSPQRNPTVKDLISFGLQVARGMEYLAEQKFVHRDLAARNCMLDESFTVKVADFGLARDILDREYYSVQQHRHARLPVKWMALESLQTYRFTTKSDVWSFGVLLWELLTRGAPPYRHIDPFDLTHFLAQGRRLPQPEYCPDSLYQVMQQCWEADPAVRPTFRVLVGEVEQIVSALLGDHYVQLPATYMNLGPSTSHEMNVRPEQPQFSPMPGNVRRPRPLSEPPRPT

Broadly, the IC50 is the concentration that inhibits the measured activity by half. On to `O=c1[nH]ccc2c(Cc3nnc4ccc(-c5ccccc5Cl)nn34)cccc12`, for which the IC50 in series [1] worked out at 4 nM.
By GI50 is commonly meant the concentration at which growth is held to half of that of the control. Lower therefore signals more potent growth inhibition. For the molecule `O=c1[nH]ccc2c(Cc3nnc4ccc(-c5cccnc5)nn34)cccc12`, the GI50 was greater than 10000 nM in [2], 420 nM in series [3], 450 nM in [4] and 400 nM in [5]. Further, in series [1], the IC50 was 5 nM.
On the same counts, the results for `O=c1[nH]ccc2c(Cc3nnc4ccc(-c5cccc(Cl)c5)nn34)cccc12` are greater than 10000 nM, 11 nM, 19 nM, 53 nM and 7 nM.
Turning to `Cn1cc(-c2ccc3nnc(Cc4cccc5c(=O)[nH]ccc45)n3n2)cn1`, the 50% growth inhibitory concentration (GI50) in series [2] was greater than 10000 nM; in [3], 130 nM; in series [4], 690 nM; in series [5], 64 nM. Also, the IC50 was greater than 10000 nM in series [6]; greater than 10000 nM in series [7]; greater than 10000 nM in series [8]; 2 nM in [1]; greater than 10000 nM in [9].
Take `O=c1[nH]ccc2c(Cc3nnc4ccc(-c5ccsc5)nn34)cccc12`: the GI50 was greater than 10000 nM in series [2], 32 nM in series [3], 56 nM in [4] and 170 nM in series [5]. In addition, in series [1], the half-inhibitory concentration (IC50) amounted to 4 nM.
Take `O=c1[nH]ccc2c(Cc3nnc4ccc(N5CCCCC5)nn34)cccc12`: in [1], the half-maximal inhibitory concentration (IC50) stood at 29 nM.
Consider `N#Cc1cccc(-c2ccc3nnc(Cc4cccc5c(=O)[nH]ccc45)n3n2)c1`, for which the concentration for 50% growth inhibition (GI50) was greater than 10000 nM in [2], 36 nM in series [3], 120 nM in series [4] and 59 nM in [5]. In addition, in series [1], the IC50 was found to be 3 nM.
On to `Cc1ccccc1-c1ccc2nnc(Cc3cccc4c(=O)[nH]ccc34)n2n1`, for which the IC50 in [1] came to 72 nM.
`O=c1[nH]ccc2c(Cc3nnc4ccc(-c5cnn(C6CCNCC6)c5)nn34)cccc12`: in series [1], the IC50 turned out to be 27 nM.
Still for that read-out and setting: with `O=c1[nH]ccc2c(Cc3nnc4ccc(-c5cccc([N+](=O)[O-])c5)nn34)cccc12` the figure was 4 nM.
In the case of `O=c1[nH]ccc2c(Cc3nnc4ccc(-c5cccc(O)c5)nn34)cccc12`, the GI50 is greater than 10000 nM in series [2], 470 nM in series [3], 1100 nM in series [4] and 600 nM in series [5]. Moreover, the IC50 in series [1] amounted to 3 nM.
On to `Cn1ccc2c(Cc3nnc4ccc(-c5cccc(F)c5)nn34)cccc2c1=O`, for which the IC50 in [1] was 73 nM.
Same read-out and setting: with `CCn1ccc2c(Cc3nnc4ccc(-c5cccc(F)c5)nn34)cccc2c1=O` the figure was 72 nM; with `O=c1[nH]ccc2c(Cc3nnc4ccc(N5CCCC5)nn34)cccc12`, 27 nM; with `O=c1[nH]ccc2c(Cc3nnc4ccc(-c5cnn(CCO)c5)nn34)cccc12`, 2 nM.
As to `O=c1[nH]ccc2c(Cc3nnc4ccc(-c5cn[nH]c5)nn34)cccc12`, the IC50 in series [1] is 5 nM.
On the same count and under the same terms, then `O=c1[nH]ccc2c(Cc3nnc4ccc(-c5csc6ccccc56)nn34)cccc12`, with 14 nM.
Turning to `COc1cccc(-c2ccc3nnc(Cc4cccc5c(=O)[nH]ccc45)n3n2)c1`, the concentration for 50% growth inhibition (GI50) was greater than 10000 nM in series [2], 95 nM in [3], 130 nM in [4] and 100 nM in series [5]. Also, the IC50 in series [1] was found to be 5 nM.
On the same counts, the results for `O=c1[nH]ccc2c(Cc3nnc4ccc(-c5cccc(F)c5)nn34)cccc12` are greater than 10000 nM, 42 nM, 52 nM, 130 nM and 3 nM.
Broadly, the bioavailability is the share of a dose that reaches the circulation, judged against a reference dose that is usually intravenous. One may read the Cmax as the highest concentration seen after dosing. By AUC is commonly meant the area under the concentration-time curve, a measure of exposure. A high value points to more exposure. As usually defined, the clearance is the volume of plasma or blood freed of the substance per unit of time. Lower therefore signals inefficient removal. For `O=c1[nH]ccc2c(Cc3nnc4ccc(-c5ccccc5)nn34)cccc12`, the GI50 in series [2] is greater than 10000 nM; in series [3], 38 nM; in series [4], 59 nM; in series [5] it was 71 nM. In [10], this molecule showed a bioavailability of 35%. In series [11], this molecule had a maximum concentration (Cmax) of 300 ng/mL. In addition, the IC50 in [6] is greater than 10000 nM; in series [7] it was greater than 10000 nM; in series [8], greater than 10000 nM; in series [1], 3 nM; in series [9], greater than 10000 nM. Also, in [12], the Vd was found to be 6.4 L/kg. For the same molecule, the AUC came out at 3900 ng·h/mL in [13] and 11200 ng·h/mL in series [15]. The clearance in [14] is 13.3 mL/min/kg.

For the origin of these results see ChEMBL document CHEMBL1921685, “Design and synthesis of triazolopyridazines substituted with methylisoquinolinone as selective c-Met kinase inhibitors” (Bioorg Med Chem Lett, 2011).
